# Measurements taken from ChEMBL document CHEMBL4364327, “Discovery of benzimidazole analogs as a novel interleukin-5 inhibitors” (Eur J Med Chem, 2019).
# Test system: not listed separately
# Test: Cytotoxicity against human HCC1395BL cells assessed as inhibition of cell viability at 30 uM measured after 48 hrs by MTT assay
# Assay type: cell-based
# Conditions: read-out: INH
# Procedure, shortened: (§1)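 HCC1395 BL or NCI-BL1184 normal B lymphoblasts were cultured in RPMI-1640 or IMDM with 10% FBS at 37 °C and 5% CO₂, with serum but no IL-5. Cells were exposed to compound for 48 h, then to 0.5 mg/mL MTT for a further 3 h. Values are the mean ± SD of three independent measurements.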
row,SMILES,"cytotoxicity at 48 h, 30 µM [%]"
1,CCC(CO)NCc1nc2c(OCC3CCCCC3)cccc2[nH]1 (stereo unspecified),7.5
2,OCC(CC1CCCCC1)NCc1nc2c(OCC3CCCCC3)cccc2[nH]1 (stereo unspecified),12.5

# Test system: not listed separately
# Test: Cytotoxicity against human NCI-BL1184 cells assessed as inhibition of cell viability at 30 uM measured after 48 hrs by MTT assay
# Assay type: cell-based
# Conditions: read-out: INH
# Procedure, shortened: as §1
row,SMILES,"cytotoxicity at 48 h, 30 µM [%]"
1,CCC(CO)NCc1nc2c(OCC3CCCCC3)cccc2[nH]1 (stereo unspecified),10.2
2,OCC(CC1CCCCC1)NCc1nc2c(OCC3CCCCC3)cccc2[nH]1 (stereo unspecified),9.8

# Biological target: T1, Interleukin-5 receptor subunit alpha (Mus musculus) (UniProt P21183)
# T1 sequence (whole entry): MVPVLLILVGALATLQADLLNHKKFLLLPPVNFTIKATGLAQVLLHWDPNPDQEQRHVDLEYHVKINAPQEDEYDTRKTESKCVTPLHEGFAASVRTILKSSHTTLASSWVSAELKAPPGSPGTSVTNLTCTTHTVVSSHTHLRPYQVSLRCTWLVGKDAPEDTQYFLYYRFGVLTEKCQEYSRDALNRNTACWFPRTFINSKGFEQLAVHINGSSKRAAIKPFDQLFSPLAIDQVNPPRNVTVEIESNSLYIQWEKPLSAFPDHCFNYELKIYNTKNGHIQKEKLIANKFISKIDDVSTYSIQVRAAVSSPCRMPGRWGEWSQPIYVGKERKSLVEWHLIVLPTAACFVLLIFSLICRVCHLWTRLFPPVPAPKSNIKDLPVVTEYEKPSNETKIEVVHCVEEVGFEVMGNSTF
# Test: Inhibition of IL-5 receptor in mouse pro-B Y16 cells assessed as decrease in mIL-5 dependent cell proliferation at 30 uM after 48 hrs in presence of 3 units/ml mIL-5 by WST-1 assay relative to control
# Assay type: cell-based
# Conditions: not given
# Procedure, shortened: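 Y16 murine early B-cell line was maintained in RPMI-1640 with 8% FBS and 3 units/mL mIL-5. Cells were washed twice in Hanks', resuspended without IL-5 (viability >95%), and plated at 1 × 10⁴ cells per well. A 3 units/mL mIL-5 solution and sample were added. Control wells received medium in place of sample; blank wells received medium in place of mIL-5. After 48 h at 37 °C, WST-1 was added for 2–4 h and A450 was read.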
row,SMILES,inhibition [%]
1,CCCN(CCO)Cc1nc2c(OCC3CCCCC3)cccc2[nH]1,63
2,OCCN(Cc1ccccc1)Cc1nc2c(OCC3CCCCC3)cccc2[nH]1,62.3
3,COc1ccc(CN(CCO)Cc2nc3c(OCC4CCCCC4)cccc3[nH]2)cc1,73.3
4,OCCNCc1nc2c(OCC3CCCCC3)cccc2[nH]1,63.3
5,CCC(CO)NCc1nc2c(OCC3CCCCC3)cccc2[nH]1 (stereo unspecified),94.3
6,OCCC(NCc1nc2c(OCC3CCCCC3)cccc2[nH]1)c1ccccc1 (stereo unspecified),64.7
7,OCCCCNCc1nc2c(OCC3CCCCC3)cccc2[nH]1,44.3
8,CC(C)(CO)NCc1nc2c(OCC3CCCCC3)cccc2[nH]1,54.7
9,OCCN(Cc1nc2c(OCC3CCCCC3)cccc2[nH]1)CC1CCCCC1,76.7
10,OCCN(Cc1nc2c(OCC3CCCCC3)cccc2[nH]1)C1CCCCC1,24
11,CCN(CCO)Cc1nc2c(OCC3CCCCC3)cccc2[nH]1,34.7
12,CCCC(CO)NCc1nc2c(OCC3CCCCC3)cccc2[nH]1 (stereo unspecified),73.3
13,OCCN(Cc1ccc(Cl)cc1)Cc1nc2c(OCC3CCCCC3)cccc2[nH]1,96
14,CN(CCO)Cc1nc2c(OCC3CCCCC3)cccc2[nH]1,42
15,OCCCCCNCc1nc2c(OCC3CCCCC3)cccc2[nH]1,23.7
16,CC(C)N(CCO)Cc1nc2c(OCC3CCCCC3)cccc2[nH]1,10

# Now from value to molecule:
row,inhibition [%],SMILES
1,25,c1ccc(NCc2nc3c(OCC4CCCCC4)cccc3[nH]2)cc1
2,43.3,OCCN(Cc1ccncc1)Cc1nc2c(OCC3CCCCC3)cccc2[nH]1
3,20.3,COc1ccc(NCc2nc3c(OCC4CCCCC4)cccc3[nH]2)cc1
4,81,OCC(Cc1ccccc1)NCc1nc2c(OCC3CCCCC3)cccc2[nH]1 (stereo unspecified)
5,43.3,COc1ccc(CNCc2nc3c(OCC4CCCCC4)cccc3[nH]2)cc1
6,94.7,OCC(CC1CCCCC1)NCc1nc2c(OCC3CCCCC3)cccc2[nH]1 (stereo unspecified)
7,77.7,OCC(NCc1nc2c(OCC3CCCCC3)cccc2[nH]1)c1ccccc1 (stereo unspecified)
8,49.3,c1ccc(CNCc2nc3c(OCC4CCCCC4)cccc3[nH]2)cc1
9,52.7,OCCCNCc1nc2c(OCC3CCCCC3)cccc2[nH]1

# Biological target: T1, Interleukin-5 receptor subunit alpha (Mus musculus)
# Test: Inhibition of IL-5 receptor in mouse pro-B Y16 cells assessed as decrease in mIL-5 dependent cell proliferation at 50 uM after 48 hrs in presence of 3 units/ml mIL-5 by WST-1 assay relative to control
# Assay type: cell-based
# Conditions: not given
row,inhibition [%],SMILES
1,79.1,O=c1c(-c2ccc(O[C@@H]3O[C@H](CO)[C@@H](O)[C@H](O)[C@H]3O)cc2)coc2cc(O)cc(O)c12
2,70.2,CCCC1O[C@@H]2C[C@H]3[C@@H]4CCC5=CC(=O)C=C[C@]5(C)[C@H]4[C@@H](O)C[C@]3(C)[C@]2(C(=O)CO)O1 (stereo partly specified)
